Experimental data: ChEMBL document CHEMBL3407418, “Fragment-based drug discovery of 2-thiazolidinones as BRD4 inhibitors: 2. Structure-based optimization” (J Med Chem, 2015); call rule not given here

Columns and labels:
[1] = molecular target: Bromodomain-containing protein 4 (Homo sapiens, UniProt O60885); experiment: Inhibition of BRD4(1) (unknown origin) incubated for 4 hrs by (+)-JQ1 fluorescent ligand based fluorescence anisotrophy
[2] = system: HT-29; experiment: Growth inhibition of human HT-29 cells after 72 hrs by SRB assay; assay type: functional, cell-based; conditions: HT-29, 72 h
Outline: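 HT-29 cells are grown in McCoy's 5A with 10% FBS at 37 °C, 5% CO2. DMSO stocks (0.01 mol/L) are diluted in normal saline just before use. Cells are treated in triplicate with gradient concentrations for 72 h at 37 °C.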

[3] = Growth inhibition of human MM1S cells after 72 hrs by CellTiter-Glo luminescent cell viability assay; conditions: MM1.S
[4] = system: MV4-11; experiment: Growth inhibition of human MV4-11 cells after 72 hrs by CellTiter-Glo luminescent cell viability assay; conditions: MV4-11, 72 h
[5] = molecular target: T1, CYP3A4 (Homo sapiens, UniProt P08684); experiment: Inhibition of CYP3A4 in human liver microsomes at 10 uM using midazolam substrate preincubated for 5 mins before NADPH addition and measured after 20 mins post NADPH addition; assay type: ADME; conditions: probe midazolam
Outline: (§1)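 Human liver microsomes 0.2 mg/mL, 1 mmol NADPH, 100 mmol phosphate pH 7.4, probe cocktail (10 μM midazolam, 100 μM testosterone, 10 μM dextromethorphan, 20 μM diclofenac, 100 μM phenacetin, 100 μM mephenytoin), test compound 10 μM or PBS; organic solvent <1%. 5 min preincubation at 37 °C, NADPH-generating system start, 20 min reaction; inhibition from metabolite formation relative to PBS.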

[6] = molecular target: T1, CYP3A4; experiment: Inhibition of CYP3A4 in human liver microsomes at 10 uM preincubated for 5 mins before NADPH addition and measured after 20 mins post NADPH addition; assay type: ADME
[7] = molecular target: CYP2D6 (Homo sapiens, UniProt P10635); experiment: Inhibition of CYP2D6 in human liver microsomes at 10 uM using dextromethorphan substrate preincubated for 5 mins before NADPH addition and measured after 20 mins post NADPH addition; assay type: ADME; conditions: liver microsomes, probe dextromethorphan; outline: as §1
[8] = molecular target: CYP2C9 (Homo sapiens, UniProt P11712); experiment: Inhibition of CYP2C9 in human liver microsomes at 10 uM using diclofenac substrate preincubated for 5 mins before NADPH addition and measured after 20 mins post NADPH addition; assay type: ADME; conditions: liver microsomes, probe diclofenac; outline: as §1
[9] = molecular target: T2, CYP1A2 (Homo sapiens, UniProt P05177); experiment: Inhibition of CYP1A2 in human liver microsomes at 10 uM using phenacetin substrate preincubated for 5 mins before NADPH addition and measured after 20 mins post NADPH addition; assay type: ADME; conditions: probe phenacetin; outline: as §1
T2 sequence (P05177 whole entry): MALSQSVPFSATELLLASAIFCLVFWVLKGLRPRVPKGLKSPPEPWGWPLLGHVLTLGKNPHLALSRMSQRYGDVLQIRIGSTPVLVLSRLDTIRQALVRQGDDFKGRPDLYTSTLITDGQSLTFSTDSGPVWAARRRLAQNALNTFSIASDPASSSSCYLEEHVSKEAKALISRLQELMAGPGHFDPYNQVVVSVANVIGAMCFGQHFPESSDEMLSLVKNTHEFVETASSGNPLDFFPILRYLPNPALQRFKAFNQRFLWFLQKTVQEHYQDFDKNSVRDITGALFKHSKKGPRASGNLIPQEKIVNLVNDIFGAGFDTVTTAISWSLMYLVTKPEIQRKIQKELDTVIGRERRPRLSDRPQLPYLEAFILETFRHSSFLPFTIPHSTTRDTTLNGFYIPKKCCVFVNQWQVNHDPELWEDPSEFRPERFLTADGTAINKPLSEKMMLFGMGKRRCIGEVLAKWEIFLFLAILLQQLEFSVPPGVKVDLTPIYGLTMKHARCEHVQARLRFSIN

[10] = molecular target: CYP2C19 (Homo sapiens, UniProt P33261); experiment: Inhibition of CYP2C19 in human liver microsomes at 10 uM using mephenytoin substrate preincubated for 5 mins before NADPH addition and measured after 20 mins post NADPH addition; assay type: ADME; conditions: probe mephenytoin; outline: as §1
[11] = molecular target: Cytochrome P450 3A4 (Homo sapiens, UniProt P08684); experiment: Time dependent inhibition of CYP3A4 in human liver microsomes at 10 uM using midazolam substrate preincubated for 5 mins before NADPH addition and measured after 20 mins post NADPH addition; assay type: ADME
[12] = molecular target: Cytochrome P450 2D6 (Homo sapiens, UniProt P10635); experiment: Time dependent inhibition of CYP2D6 in human liver microsomes at 10 uM using dextromethorphan substrate preincubated for 5 mins before NADPH addition and measured after 20 mins post NADPH addition; assay type: ADME
[13] = molecular target: Cytochrome P450 2C9 (Homo sapiens, UniProt P11712); experiment: Time dependent inhibition of CYP2C9 in human liver microsomes at 10 uM using diclofenac substrate preincubated for 5 mins before NADPH addition and measured after 20 mins post NADPH addition; assay type: ADME
[14] = molecular target: T3, Cytochrome P450 1A2 (Homo sapiens, UniProt P05177); experiment: Time dependent inhibition of CYP1A2 in human liver microsomes at 10 uM using phenacetin substrate preincubated for 5 mins before NADPH addition and measured after 20 mins post NADPH addition; assay type: ADME
T3 sequence (P05177 whole entry): T2 sequence (P05177 whole entry)

[15] = molecular target: Cytochrome P450 2C19 (Homo sapiens, UniProt P33261); experiment: Time dependent inhibition of CYP2C19 in human liver microsomes at 10 uM using mephenytoin substrate preincubated for 5 mins before NADPH addition and measured after 20 mins post NADPH addition; assay type: ADME
[16] = Stability in human liver microsomes assessed as clearance at 1 uM pre-incubated for 5 mins followed by NADPH addition and measured after 5 to 30 mins post NADPH addition by LC/MS/MS method; assay type: ADME; conditions: read-out: CLH
Outline: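 Human liver microsomes (0.5 mg/mL) preincubated with 1 µM compound for 5 min at 37 °C in 0.1 M phosphate pH 7.4 with 1 mmol EDTA and 5 mmol MgCl2. Started with 1 mmol NADPH; sampled at 0, 5, 10 and 30 min. Quenched with equal volume of cold acetonitrile, vortexed, and centrifuged at 10,000 × g.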

T1 sequence (P08684 whole entry): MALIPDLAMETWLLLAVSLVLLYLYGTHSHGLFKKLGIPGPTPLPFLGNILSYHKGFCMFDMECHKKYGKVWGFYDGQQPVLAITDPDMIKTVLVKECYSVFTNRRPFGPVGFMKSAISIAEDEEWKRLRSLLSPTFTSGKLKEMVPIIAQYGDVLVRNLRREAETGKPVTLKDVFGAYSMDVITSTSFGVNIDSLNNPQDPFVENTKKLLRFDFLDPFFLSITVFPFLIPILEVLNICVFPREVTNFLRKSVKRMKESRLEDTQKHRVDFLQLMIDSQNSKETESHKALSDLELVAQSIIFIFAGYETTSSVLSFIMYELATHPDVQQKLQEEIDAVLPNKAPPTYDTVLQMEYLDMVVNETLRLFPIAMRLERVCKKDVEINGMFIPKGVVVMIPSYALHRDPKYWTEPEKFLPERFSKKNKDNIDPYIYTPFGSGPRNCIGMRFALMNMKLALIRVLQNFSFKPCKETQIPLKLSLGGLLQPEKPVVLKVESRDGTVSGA
Cytochrome P450 3A4, sequence (P08684 whole entry): as above
Cytochrome P450 2D6, sequence (P10635 whole entry): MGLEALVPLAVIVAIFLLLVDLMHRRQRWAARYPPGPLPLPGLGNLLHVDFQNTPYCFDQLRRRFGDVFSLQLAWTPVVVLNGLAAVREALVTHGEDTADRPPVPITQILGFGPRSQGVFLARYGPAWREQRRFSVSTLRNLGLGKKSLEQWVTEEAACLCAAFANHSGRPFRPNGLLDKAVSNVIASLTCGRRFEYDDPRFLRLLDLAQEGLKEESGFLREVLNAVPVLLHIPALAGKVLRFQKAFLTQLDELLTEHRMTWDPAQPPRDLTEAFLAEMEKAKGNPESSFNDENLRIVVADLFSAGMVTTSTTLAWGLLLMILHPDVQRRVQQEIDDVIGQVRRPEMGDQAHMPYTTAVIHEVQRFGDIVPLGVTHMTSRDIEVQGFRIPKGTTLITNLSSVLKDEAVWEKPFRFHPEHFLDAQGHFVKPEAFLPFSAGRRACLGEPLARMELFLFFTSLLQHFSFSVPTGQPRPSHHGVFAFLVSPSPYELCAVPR
CYP2D6, sequence (P10635 whole entry): as above
CYP2C19, sequence (P33261 whole entry): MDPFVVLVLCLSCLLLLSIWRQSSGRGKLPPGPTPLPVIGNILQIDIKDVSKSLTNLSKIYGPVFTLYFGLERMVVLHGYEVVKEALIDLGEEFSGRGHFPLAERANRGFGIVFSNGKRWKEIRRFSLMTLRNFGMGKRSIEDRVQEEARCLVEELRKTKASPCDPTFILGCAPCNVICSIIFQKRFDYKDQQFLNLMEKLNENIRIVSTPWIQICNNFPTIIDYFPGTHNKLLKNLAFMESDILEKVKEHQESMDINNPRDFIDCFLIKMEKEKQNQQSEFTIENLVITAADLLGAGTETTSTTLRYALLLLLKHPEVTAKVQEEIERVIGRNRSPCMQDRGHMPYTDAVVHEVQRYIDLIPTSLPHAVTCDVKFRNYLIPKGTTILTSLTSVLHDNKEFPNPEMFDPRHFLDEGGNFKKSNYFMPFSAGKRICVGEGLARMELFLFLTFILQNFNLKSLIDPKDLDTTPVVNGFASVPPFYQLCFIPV
Cytochrome P450 2C19, sequence (P33261 whole entry): as above
CYP2C9, sequence (P11712 whole entry): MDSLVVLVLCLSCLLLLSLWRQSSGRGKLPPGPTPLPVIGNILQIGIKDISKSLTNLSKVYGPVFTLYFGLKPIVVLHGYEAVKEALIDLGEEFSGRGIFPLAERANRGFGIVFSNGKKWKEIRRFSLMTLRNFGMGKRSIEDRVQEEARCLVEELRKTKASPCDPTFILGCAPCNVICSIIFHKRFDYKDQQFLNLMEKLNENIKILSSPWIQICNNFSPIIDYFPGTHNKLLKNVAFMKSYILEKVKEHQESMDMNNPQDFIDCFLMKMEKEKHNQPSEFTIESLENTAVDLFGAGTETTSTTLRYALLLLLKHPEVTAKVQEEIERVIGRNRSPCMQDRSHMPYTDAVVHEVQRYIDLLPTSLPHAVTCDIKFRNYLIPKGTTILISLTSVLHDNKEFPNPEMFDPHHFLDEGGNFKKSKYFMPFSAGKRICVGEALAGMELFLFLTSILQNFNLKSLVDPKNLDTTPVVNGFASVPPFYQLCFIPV
Cytochrome P450 2C9, sequence (P11712 whole entry): as above

Row | SMILES | IC50 [1] [nM] | IC50 [2] [µM] | IC50 [3] [nM] | IC50 [4] [nM] | also measured
1 | Cc1c(NC(=O)c2cccs2)cc(-c2csc(=O)[nH]2)cc1S(=O)(=O)NC1CCCC1 | 790 | 20.1 | 4090 | 602 | 
2 | CCCC(=O)Nc1cc(-c2csc(=O)[nH]2)cc(S(=O)(=O)NC2CCCC2)c1C | 930 | 23.5 |  |  | 
3 | O=c1[nH]c(-c2ccccc2F)cs1 | > 100000 |  |  |  | 
4 | COc1cc2c(cc1-c1c(C)noc1C)ncc1[nH]c(=O)n([C@H](C)c3ccccn3)c12 |  | 0.945 | 299 | 119 | inhibition at 20 min, 10 µM [5]: 21%; inhibition at 20 min, 10 µM [6]: 22%; inhibition at 20 min, 10 µM [7]: 18%; inhibition at 20 min, 10 µM [8]: 33%; inhibition at 20 min, 10 µM [9]: 18%; inhibition at 20 min, 10 µM [10]: 19%; TDI [11]: Not Active; TDI [12]: Not Active; TDI [13]: Not Active; TDI [14]: Not Active; TDI [15]: Not Active
5 | O=c1[nH]c(-c2cccc(S(=O)(=O)NC3CCCCC3)c2)cs1 | 2060 |  |  |  | 
6 | COc1ccc(NS(=O)(=O)c2cccc(-c3csc(=O)[nH]3)c2)cc1 | > 10000 |  |  |  | 
7 | O=c1[nH]c(-c2cccc(S(=O)(=O)NC3CCCC3)c2)cs1 | 1400 |  |  |  | 
8 | O=c1[nH]c(-c2cccc(S(=O)(=O)NCC3CCCO3)c2)cs1 (stereo not drawn) | 9310 |  |  |  | 
9 | COCC(=O)Nc1ccc(-c2csc(=O)[nH]2)cc1S(=O)(=O)NC1CCCC1 | 400 | 24.6 | 2310 | 681 | 
10 | O=c1[nH]c(-c2cc(Br)cc(S(=O)(=O)NC3CCCC3)c2)cs1 | 300 | 57.1 |  |  | 
11 | O=c1[nH]c(-c2cccc(S(=O)(=O)NCc3ccccc3)c2)cs1 | > 10000 |  |  |  | 
12 | O=C(Nc1cc(-c2csc(=O)[nH]2)cc(S(=O)(=O)NC2CCCC2)c1)c1cccs1 | 110 | 25.2 | 3300 | 272 | microsomal CLint at 1 µM [16]: 64 µL/min/mg; inhibition at 20 min, 10 µM [5]: 17%; inhibition at 20 min, 10 µM [6]: 34%; inhibition at 20 min, 10 µM [7]: 44%; inhibition at 20 min, 10 µM [8]: 57%; inhibition at 20 min, 10 µM [9]: 45%; inhibition at 20 min, 10 µM [10]: 46%; TDI [11]: Not Active; TDI [12]: Not Active; TDI [13]: Not Active; TDI [14]: Not Active; TDI [15]: Not Active
